Molecules are shown by their SMILES.

Type in all cases: functional
What all share (details): read-out: DIZ

The subject of one test is Escherichia coli. The test is described as follows: Antimicrobial activity against Escherichia coli at 1 mg/ml after 24 hrs by agar well diffusion method. The gist of the method:
(§1)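 A 0.1 mL aliquot of each bacterial strain was spread on nutrient agar. 4 mm wells were cut with a sterile cork borer and filled with compound in DMSO at a final concentration of 1 mg mL-1. Plates were incubated at 37 °C for 24 h. The inhibition zone diameter around each well was measured and averaged over triplicate measurements.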
Background: A growth-free zone around the sample is the usual read-out of agar diffusion tests.

The subject of another test is Bacillus subtilis. The test is described as follows: Antimicrobial activity against Bacillus subtilis at 1 mg/ml after 24 hrs by agar well diffusion method. The gist of the method:
as §1

A further test relates to Staphylococcus aureus. As to the kind of experiment: Antimicrobial activity against Staphylococcus aureus at 1 mg/ml after 24 hrs by agar well diffusion method. A digest of the protocol: as §1
For another test, the system named is Candida albicans. As to the kind of experiment: Antimicrobial activity against Candida albicans at 1 mg/ml after 48 hrs by agar well diffusion method. The gist of the method:
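A 0.1 mL aliquot of the yeast was spread on potato dextrose agar. 4 mm cork-borer wells received compound in DMSO at a final concentration of 1 mg mL-1. Plates were incubated at 25 °C for 48 h. The inhibition zone diameter was read and averaged over triplicate measurements.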

`Cc1[nH]c2ccccc2c1C(=O)c1nn(-c2ccccc2)nc1NC(=O)/C(C#N)=C/N(C)C`: the zone of inhibition at 1000 µg/mL with Escherichia coli came out at 0 mm; in the test on Bacillus subtilis, 2.5 mm; in the test on Staphylococcus aureus, 0 mm; in the test on Candida albicans, 0 mm.
For the compound `Cn1cc(C(=O)c2nn(-c3ccccc3)nc2N)c2ccccc21`, the zone of inhibition at 1000 µg/mL in the test with Escherichia coli stood at 6.7 mm; with Bacillus subtilis it was 6 mm; in the test with Staphylococcus aureus, 12.2 mm; in the test on Candida albicans, 10.7 mm.
Turning to `Cc1[nH]c2ccccc2c1C(=O)c1nn(-c2ccccc2)nc1N`, the zone of inhibition at 1000 µg/mL in the test on Escherichia coli came to 8.7 mm; with Bacillus subtilis, 12 mm; in the test on Staphylococcus aureus, 12 mm; in the test with Candida albicans it was 8.7 mm.
`Cc1[nH]c2ccccc2c1C(=O)c1nn(-c2ccccc2)nc1NC(=O)CC#N`: the zone of inhibition at 1000 µg/mL in the test with Escherichia coli came to 6.2 mm; in the test with Bacillus subtilis, 9.3 mm; in the test on Staphylococcus aureus, 0 mm; in the test with Candida albicans it was 0 mm.
In the case of `Cc1[nH]c2ccccc2c1C(=O)c1nn(-c2ccccc2)nc1NC(=O)c1cn[nH]c1N`, the zone of inhibition at 1000 µg/mL was 0 mm in the test on Escherichia coli, 11.3 mm in the test on Bacillus subtilis, 0 mm in the test with Staphylococcus aureus and 0 mm with Candida albicans.
Turning to `Cn1cc(C(=O)c2nn(-c3ccccc3)nc2NC(=O)CC#N)c2ccccc21`, the zone of inhibition at 1000 µg/mL amounted to 0 mm with Escherichia coli, 6 mm in the test on Bacillus subtilis, 0 mm with Staphylococcus aureus and 0 mm with Candida albicans.
With `Cc1[nH]c2ccccc2c1-c1c(C#N)c(=O)[nH]c2nn(-c3ccccc3)nc12`, the zone of inhibition at 1000 µg/mL in the test with Escherichia coli was found to be 4 mm; with Bacillus subtilis it was 6 mm; with Staphylococcus aureus it was 0 mm; in the test with Candida albicans it was 0 mm.
Consider `Cc1[nH]c2ccccc2c1C(=O)c1nn(-c2ccccc2)nc1NC(=O)c1cnn2c(-c3ccccc3)ccnc12`, for which the zone of inhibition at 1000 µg/mL in the test on Escherichia coli turned out to be 5 mm; with Bacillus subtilis, 8 mm; in the test with Staphylococcus aureus, 0 mm; with Candida albicans it was 0 mm.
Turning to `Cn1cc(C(=O)c2nn(-c3ccccc3)nc2NC(=O)c2cnn3c(-c4cccs4)ccnc23)c2ccccc21`, the zone of inhibition at 1000 µg/mL was determined as 0 mm in the test with Escherichia coli, 4 mm with Bacillus subtilis, 0 mm in the test on Staphylococcus aureus and 5.7 mm in the test on Candida albicans.
Regarding `Cn1cc(C(=O)CC#N)c2ccccc21`, the zone of inhibition at 1000 µg/mL amounted to 0 mm in the test on Escherichia coli, 2 mm with Bacillus subtilis, 0 mm in the test on Staphylococcus aureus and 0 mm in the test with Candida albicans.
In the case of `Cc1[nH]c2ccccc2c1C(=O)CC#N`, the zone of inhibition at 1000 µg/mL was found to be 0 mm in the test on Escherichia coli, 3.3 mm in the test with Bacillus subtilis, 0 mm with Staphylococcus aureus and 0 mm in the test on Candida albicans.
Turning to `Cn1cc(C(=O)/C(C#N)=N/Nc2ccccc2)c2ccccc21`, the zone of inhibition at 1000 µg/mL amounted to 0 mm in the test on Escherichia coli, 2.7 mm in the test with Bacillus subtilis, 0 mm in the test with Staphylococcus aureus and 0 mm in the test on Candida albicans.
For the compound `Cc1[nH]c2ccccc2c1C(=O)/C(C#N)=N/Nc1ccccc1`, the zone of inhibition at 1000 µg/mL is 0 mm in the test on Escherichia coli, 1.3 mm in the test on Bacillus subtilis, 0 mm in the test on Staphylococcus aureus and 0 mm in the test with Candida albicans.
Turning to `CN(C)/C=C(\C#N)C(=O)Nc1nn(-c2ccccc2)nc1C(=O)c1cn(C)c2ccccc12`, the zone of inhibition at 1000 µg/mL in the test with Escherichia coli stood at 0 mm; with Bacillus subtilis, 3.3 mm; in the test with Staphylococcus aureus it was 0 mm; in the test with Candida albicans, 0 mm.
As for `Cn1cc(C(=O)c2nn(-c3ccccc3)nc2NC(=O)c2cn[nH]c2N)c2ccccc21`, the zone of inhibition at 1000 µg/mL stood at 0 mm in the test on Escherichia coli, 2.7 mm with Bacillus subtilis, 0 mm with Staphylococcus aureus and 0 mm with Candida albicans.
Turning to `Cn1cc(-c2c(C#N)c(=O)[nH]c3nn(-c4ccccc4)nc23)c2ccccc21`, the zone of inhibition at 1000 µg/mL turned out to be 0 mm in the test on Escherichia coli, 2 mm in the test on Bacillus subtilis, 0 mm with Staphylococcus aureus and 0 mm with Candida albicans.
Consider `Cn1cc(C(=O)c2nn(-c3ccccc3)nc2NC(=O)c2cnn3c(-c4ccccc4)ccnc23)c2ccccc21`, for which the zone of inhibition at 1000 µg/mL in the test on Escherichia coli was determined as 0 mm; with Bacillus subtilis, 3.3 mm; in the test with Staphylococcus aureus, 0 mm; with Candida albicans, 0 mm.
For the compound `Cc1cccc(-c2ccnc3c(C(=O)Nc4nn(-c5ccccc5)nc4C(=O)c4cn(C)c5ccccc45)cnn23)n1`, the zone of inhibition at 1000 µg/mL in the test on Escherichia coli is 0 mm; with Bacillus subtilis, 2.7 mm; with Staphylococcus aureus, 0 mm; in the test with Candida albicans it was 0 mm.
Take `Cn1cc(C(=O)c2nn(-c3ccccc3)nc2NC(=O)/C(C#N)=C/C=C/c2ccccc2)c2ccccc21`: the zone of inhibition at 1000 µg/mL with Escherichia coli was found to be 0 mm; with Bacillus subtilis, 2.7 mm; in the test with Staphylococcus aureus, 0 mm; with Candida albicans it was 0 mm.
On to `Cc1[nH]c2ccccc2c1C(=O)c1nn(-c2ccccc2)nc1NC(=O)/C(C#N)=C/C=C/c1ccccc1`, for which the zone of inhibition at 1000 µg/mL in the test with Escherichia coli amounted to 0 mm; in the test with Bacillus subtilis, 3 mm; in the test on Candida albicans, 0 mm.
As to `CC1(C)S[C@@H]2[C@H](NC(=O)[C@H](N)c3ccccc3)C(=O)N2[C@H]1C(=O)O` [AMPICILLIN], the zone of inhibition at 1000 µg/mL with Escherichia coli turned out to be 22 mm; with Bacillus subtilis, 1 mm; with Staphylococcus aureus, 5 mm.

The record behind these values is ChEMBL document CHEMBL1772934, “Applications of 2-arylhydrazononitriles in synthesis: preparation of new indole containing 1,2,3-triazole, pyrazole and pyrazolo[1,5-a]pyrimidine derivatives and evaluation of their antimicrobial activities” (2011).
